Rows were chosen to be rich in hits. Some 2.6% of all compounds tested hit in one or more screens of this group.
GSIS activator – primary screen for activators of insulin secretion dependent on glucose, INS-1E cells, GLuc reporter luminescence. INS-1E GLuc reporter insulin secretion, 2-3 h. activation, % at 16.6 µM. 370,000 tested, 0.61% active. AID 743287;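 active = lowest replicate activation of at least 40%, so every replicate reaches that level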;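 note: 0% = median of neutral control wells and 100% = median of IBMX positive control wells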
rRNA inh HTS – selective bacterial rRNA inhibition in E. coli. 350,000 tested, 1.6% active. AID 720706. GFP signal change (wild-type ribosome), % (test concentration not listed). E. coli WT GFP vs humanized-ribosome RFP mutants, fluorescence, 24 h; stronger effect = lower value; DMSO median 0, no signal -100;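 active = significant combined selectivity score with lowered wild-type GFP, culture density cut under 30%, mutant RFP and density less affected; inactive = any of these conditions unmet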
E-sel inducer – induces E-selectin expression in human endothelial cells. P16581. HUVEC E-selectin immunofluorescence imaging; normalized: neutral wells 0, TNF-alpha wells 100. activation, % at 7.58 µM. 260,000 tested, 0.37% active. AID 686992;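 active = mean E-selectin-positive cell signal at least 10% of the positive control, reached in at least 60% of replicates, without over 20% cell loss; inconclusive = no rule given, readout overlaps actives, possibly toxicity-flagged; inactive = the rest, including those meeting only one limit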
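Assay system: HUVEC, human umbilical vein endothelial cells / Amount: 3,000 HUVEC/well / Controls: TNF-alpha positive control, DMSO neutral control / Compound dosing: single concentration / Medium: EGM-2 over gelatin coat / Evaluation: percent E-selectin-positive cells / Signal: immunofluorescence imaging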
RAD52 anneal inh – RAD52 (human) annealing inhibition; inhibition, % at 18.7 µM; P43351; 360,000 tested, 0.46% active; recombinant RAD52 DNA annealing, FRET fluorescence;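 active = every replicate showing at least 50% inhibition; inconclusive = mean inhibition at least 50% but not in every replicate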
AF4-AF9 inh – inhibitors of human MLL-AF4/AF9 interaction | P42568 | AlphaScreen, biotin-AF4 peptide binding to FLAG-AF9 | inhibition, % at 10 µM | 350,000 tested, 0.47% active | AID 651704;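 active = every replicate reaching a set inhibition limit, whatever the replicate mean, cut at about 25% in these data; inconclusive = mean inhibition reaches that limit but some replicates miss it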;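 note: 0% = plate neutral control median and 100% = total signal loss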
Target sequence (P42568 whole entry, looked up): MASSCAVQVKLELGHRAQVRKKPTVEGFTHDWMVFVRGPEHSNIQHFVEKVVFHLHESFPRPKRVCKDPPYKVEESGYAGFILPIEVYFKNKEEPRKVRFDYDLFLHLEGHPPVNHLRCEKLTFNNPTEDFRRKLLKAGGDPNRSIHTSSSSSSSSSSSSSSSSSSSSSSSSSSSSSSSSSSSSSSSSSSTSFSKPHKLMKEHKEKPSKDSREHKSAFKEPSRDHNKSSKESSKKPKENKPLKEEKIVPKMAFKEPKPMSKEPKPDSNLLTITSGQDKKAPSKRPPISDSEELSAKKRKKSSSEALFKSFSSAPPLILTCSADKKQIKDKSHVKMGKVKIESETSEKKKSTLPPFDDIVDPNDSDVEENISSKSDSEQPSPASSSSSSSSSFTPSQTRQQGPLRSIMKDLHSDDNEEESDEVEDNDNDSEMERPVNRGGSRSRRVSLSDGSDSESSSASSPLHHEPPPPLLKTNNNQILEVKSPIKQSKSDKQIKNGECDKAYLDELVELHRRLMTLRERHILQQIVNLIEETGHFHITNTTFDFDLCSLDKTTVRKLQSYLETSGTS
RAD54 inh – RAD54 (human) branch migration inhibition; 360,000 tested, 0.14% active; AID 602329; inhibition, % at 10.4 µM; RAD54 Holliday junction branch migration, FAM/BHQ fluorescence;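 active = mean normalized replicate activity at least 40 and at least half of replicates scoring 40 or more; inconclusive = only one of the two criteria met; inactive = mean below 40 and under half of replicates reaching 40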;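 note: 0% = median of neutral control wells and 100% = median of positive control wells; inhibitors cause a drop in the FAM fluorescence signal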
Numbers without * were called inactive; ? = inconclusive; . = no result shown.

SMILES | GSIS activator | rRNA inh HTS | E-sel inducer | RAD52 anneal inh | AF4-AF9 inh | RAD54 inh
Cc1cc(Nc2ccc3c(c2)OCCO3)c2ccccc2n1 | 21 | 8 | . | 4 | 4 | .
CC(=O)N(C)C[C@@H]1Oc2ncc(-c3ccc(C#N)cc3)cc2C(=O)N([C@@H](C)CO)C[C@@H]1C | 30 | 5 | 0 | -4 | -2 | 5
O=C(Cc1ccc(Cl)cc1)Nc1ccc(S(=O)(=O)Nc2cnc3ccccc3n2)cc1 | 2 | -34* | . | -66 | -1 | .
C[C@@H]1CN([C@@H](C)CO)C(=O)c2cccc(NS(=O)(=O)c3cccs3)c2O[C@@H]1CN(C)CC1CCCCC1 | 0 | 3 | . | -11 | 1 | 3
O=C(CC1(c2ccc(Cl)cc2)C2CC3CC(C2)CC1C3)NCCO (stereo unspecified) | 0 | -42* | 1 | -19 | -4 | .
C=C1CC[C@@H]2[C@](C)(CO)[C@H](O)CC[C@@]2(C)[C@@H]1/C=C/C1=CCOC1=O | -5 | -23* | 1 | -23 | 0 | -5
COc1ccccc1CNC(=O)CCNS(=O)(=O)c1ccc2[nH]c(=O)oc2c1 | 53* | -22 | . | -17 | -4 | 9
NC(c1csc(Nc2ccc(C(F)(F)F)cn2)n1)C1CCCCC1 (stereo unspecified) | 533* | -33 | 0 | 33 | 14 | 12
O=C(Cc1ccccc1)N[C@H]1CC[C@@H](CC(=O)N2CCOCC2)O[C@H]1CO | 16 | 2 | 0 | 14 | -11 | -15
CCOC(=O)C1=C(C)NC2=C(C(=O)c3ccccc32)C1c1cccc2ccccc12 (stereo unspecified) | -7 | -19* | 7 | -14 | -51 | 4
Cc1ccc2[nH]c(=O)c(CN(CCCN(C)C)C(=S)NCCc3ccccc3)cc2c1 | . | -36* | 4 | 13 | 11 | .
Cc1c(-c2ccccc2)nc2ccccc2c1C(=O)O | -9 | 8 | . | -14 | -11 | 6
CCOC(=O)N1CCN(c2c(N3CCOCC3)c(=O)c2=O)CC1 | 1 | 7 | 204* | 0 | 2 | 1
CCn1c(=S)sc2c(=O)n(CC(=O)Nc3ccc(Cl)cc3)c(C)nc21 | -9 | -20* | 0 | -1 | -16 | -4
O=C1C=CCCN1C(=O)/C=C/c1ccccc1 | . | . | . | 11 | -3 | .
CO[C@H]1CN(C)C(=O)c2cc(NC(=O)C3CC3)ccc2OC[C@H](C)N(CC2CCOCC2)C[C@@H]1C | 0 | -2 | 0 | 8 | -9 | 3
COc1cc(C(CCN2CCOCC2)c2c(OC)cc(OC)c3c2OC(=O)CC3c2ccc(N(C)C)cc2)cc(OC)c1OC (stereo unspecified) | -29 | -9 | 0 | -8 | 49* | 3
Fc1ccc(NC(=S)Nc2ccccc2N2CCOCC2)cc1Cl | -25 | -27* | 2 | -6 | -1 | .
COc1ccccc1S(=O)(=O)N[C@@H]1C=C[C@@H](CC(=O)NCc2cc(F)cc(F)c2)O[C@H]1CO | 6 | 0 | -1 | -1 | -3 | -3
C[C@H](CO)N1C[C@H](C)[C@@H](CN(C)S(=O)(=O)c2cn(C)cn2)OCCCC[C@H](C)Oc2ccc(NC(=O)Nc3ccc(C(F)(F)F)cc3)cc2C1=O | -1 | -6 | 0 | . | . | -2
O=C(N/N=C/c1ccccc1O)c1cccc(C(F)(F)F)c1 | 4 | . | . | . | . | 6
Cc1nn(-c2ccccc2)nc1C(=O)Nc1nnc(C(F)(F)F)s1 | -46 | -32* | 6 | -3 | -3 | -26
C[C@H](CO)N1C[C@H](C)[C@H](CN(C)Cc2ccc3c(c2)OCO3)OCCCC[C@H](C)Oc2ccc(NS(=O)(=O)c3ccc(Cl)cc3)cc2C1=O | -21 | -24 | . | 63* | 20 | -7
CCN1CCN(c2cc(C)c3cc(NC(=S)N4CCN(c5ccccc5)CC4)ccc3n2)CC1 | 5 | 6 | 0 | -14 | 5 | 8
CN(Cc1cccc(F)c1)C(=O)c1ccc2c(=O)n3c(nc2c1)CCC3 | 5 | 4 | 0 | -12 | -5 | 2
SMILES | GSIS activator | rRNA inh HTS | E-sel inducer | RAD52 anneal inh | AF4-AF9 inh | RAD54 inh
COc1ccc(C2C(C(=O)c3cccs3)=C(O)C(=O)N2c2cccc(C)n2)cc1OC (stereo unspecified) | . | . | . | -9 | -1 | .
CO[C@@H]1CN(C)C(=O)c2cc(NS(=O)(=O)CC(F)(F)F)ccc2OC[C@@H](C)N(C(=O)c2ccc3c(c2)OCO3)C[C@@H]1C | 10 | -2 | 0 | -8 | 0 | -7
COc1cccc(NC(=O)C(=O)N/N=C/c2cc(C)n(-c3ccc(Cl)c(Cl)c3)c2C)c1 | 10 | -18* | . | -19 | 6 | -5
O=C1N/C(=N\N=C\c2cccs2)SC1Cc1cccc(Cl)c1 (stereo unspecified) | 86* | . | 0 | . | . | .
CCN1CCN=C1Nc1ccccc1 | . | 5 | 0 | -2 | -1 | 0
Cn1c(=O)c2c(nc(N/N=C/c3ccncc3)n2Cc2ccccc2)n(C)c1=O | 21 | -29* | 0 | 1 | 11 | 16
COc1c(Br)cc([N+](=O)[O-])c(OC)c1C(=O)NC(=O)Nc1cc(Cl)cc(Cl)c1 | . | . | 4 | -3 | -3 | 1
CCCNC(=O)Nc1ccc2c(c1)OC[C@H](C)N(Cc1ccncc1)C[C@@H](C)[C@@H](OC)CN(C)C2=O | 11 | -6 | 0 | -11 | 1 | 4
Cc1ncc(CSc2nnnn2-c2ccccc2)c(N)n1 | 8 | -21* | . | -9 | 1 | 3
O=C(c1ccncc1)N1C[C@@H]2N[C@H](C1)C2c1ccc(-c2cccnc2)cc1 (stereo partly specified) | 10 | 2 | 0 | -15 | -3 | .
C[C@@H]1CN([C@H](C)CO)C(=O)c2cc(NS(=O)(=O)c3cn(C)cn3)ccc2O[C@H]1CN(C)C(=O)Nc1ccc2c(c1)OCO2 | 27 | -4 | 255* | 1 | -4 | -6
NC(CCc1ccccc1)c1csc(Nc2ccc(C(F)(F)F)cn2)n1 (stereo unspecified) | 308* | -59 | 0 | -49 | 10 | 6
CC(C)c1ccc(OCC(=O)NCc2ccccc2)cc1 | -7 | -22* | 0 | -8 | 2 | 4
CN(C(=O)CSc1nc(N)cc(=O)[nH]1)C1CCCCC1 | 3 | 5 | 0 | -3 | -2 | -6
O=C(C[C@@H]1C[C@H]2c3cc(NC(=O)c4ccc5c(c4)OCO5)ccc3O[C@H]2[C@@H](CO)O1)NCc1cccnc1 | 17 | 0 | 0 | 2 | 0 | -6
Cc1cc(NC(=O)COC(=O)CCS(=O)(=O)c2cc(Cl)ccc2Cl)no1 | 41* | 3 | . | 5 | -2 | -1
Cc1noc(C)c1NC(=O)N(C)C[C@@H]1Oc2c(NC(=O)C3CCCCC3)cccc2C(=O)N([C@@H](C)CO)C[C@@H]1C | 13 | 1 | 1 | 5 | -2 | -1
C[C@@H]1CN([C@@H](C)CO)S(=O)(=O)c2ccc(C#C[C@@H](C)O)cc2O[C@H]1CN(C)C(=O)c1ccccc1 | 4 | -1 | 0 | -5 | -2 | -1
Cc1ccc(S(=O)(=O)N(C)C[C@H]2Oc3ccc(NC(=O)Cc4ccccc4)cc3C(=O)N([C@H](C)CO)C[C@@H]2C)cc1 | -15 | 0 | 0 | 16 | -1 | 5
COc1ccc(CN(C)C(=O)COC(=O)c2c(-c3ccccc3Cl)noc2C)cc1 | -14 | -27* | . | -35 | -2 | -8
